Test results from ChEMBL document CHEMBL3244034, “Semisynthetic cephalosporins. Synthesis and structure-activity relationships of 7-(1-pyrryl)- and 7-(1-indolyl)acetamidocephalosporin derivatives” (1978).
≈ marks a conversion by molar mass, not a printed value.

Each compound was assayed on Staphylococcus aureus (assay: Antibacterial activity against benzylpenicillin-resistant Staphylococcus aureus after 17 hrs by serial two fold dilution method).
Format: functional
Method in brief: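 Agar dilution MIC. Compound was serially diluted twofold in Mueller-Hinton agar. The surface was inoculated with a diluted 18-24-h broth culture […]. Plates were incubated 17 h at 37 °C. MIC was taken as the lowest concentration giving complete or virtually complete inhibition of visible growth.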
With `Cn1nnnc1SCC1=C(C(=O)O)N2C(=O)[C@@H](NC(=O)Cn3cccc3C=O)[C@H]2SC1` the MIC was 1.6 µg/mL (≈ 3.45 µM). For `CC(=O)OCC1=C(C(=O)O)N2C(=O)[C@@H](NC(=O)Cc3cccs3)[C@H]2SC1` [CEPHALOTHIN], the MIC was 0.4 µg/mL (≈ 1.01 µM). `CC(=O)OCC1=C(C(=O)O)N2C(=O)[C@@H](NC(=O)Cn3cccc3)[C@H]2SC1` gave an MIC of 1.6 µg/mL (≈ 4.22 µM).

What follows are compounds tested on Staphylococcus aureus (assay: Antibacterial activity against Staphylococcus aureus after 17 hrs by serial two fold dilution method).
Format: functional
Method in brief: (§1)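 Agar dilution MIC: compound serially diluted twofold in Mueller-Hinton agar. Plate surfaces were inoculated with a suitably diluted 18-24-h broth culture and incubated 17 h at 37 °C. MIC was read as the lowest concentration giving complete or virtually complete inhibition of visible growth.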
`Cn1nnnc1SCC1=C(C(=O)O)N2C(=O)[C@@H](NC(=O)Cn3cccc3C=O)[C@H]2SC1` gave an MIC of 0.8 µg/mL (≈ 1.73 µM). `CC(=O)OCC1=C(C(=O)O)N2C(=O)[C@@H](NC(=O)Cc3cccs3)[C@H]2SC1` [CEPHALOTHIN] gave an MIC of 0.1 µg/mL (≈ 0.252 µM). Work on `CC(=O)OCC1=C(C(=O)O)N2C(=O)[C@@H](NC(=O)Cn3cccc3)[C@H]2SC1` yielded an MIC of 0.8 µg/mL (≈ 2.11 µM).

The compounds below were run on Staphylococcus epidermidis (assay: Antibacterial activity against Staphylococcus epidermidis after 17 hrs by serial two fold dilution method).
Format: functional
Method in brief: as §1
In the case of `Cn1nnnc1SCC1=C(C(=O)O)N2C(=O)[C@@H](NC(=O)Cn3cccc3C=O)[C@H]2SC1`, the MIC is reported as 3.1 µg/mL (≈ 6.69 µM). Compound `CC(=O)OCC1=C(C(=O)O)N2C(=O)[C@@H](NC(=O)Cc3cccs3)[C@H]2SC1` [CEPHALOTHIN] has an MIC of 0.4 µg/mL (≈ 1.01 µM). `CC(=O)OCC1=C(C(=O)O)N2C(=O)[C@@H](NC(=O)Cn3cccc3)[C@H]2SC1` gave an MIC of 3.1 µg/mL (≈ 8.17 µM).

What follows are compounds tested on Enterococcus faecalis (assay: Antibacterial activity against Staphylococcus faecalis after 17 hrs by serial two fold dilution method).
Format: functional
Method in brief: as §1
`Cn1nnnc1SCC1=C(C(=O)O)N2C(=O)[C@@H](NC(=O)Cn3cccc3C=O)[C@H]2SC1` was tested, and the MIC was over 100 µg/mL. `CC(=O)OCC1=C(C(=O)O)N2C(=O)[C@@H](NC(=O)Cc3cccs3)[C@H]2SC1` [CEPHALOTHIN] showed an MIC of 100 µg/mL (≈ 252 µM). Compound `CC(=O)OCC1=C(C(=O)O)N2C(=O)[C@@H](NC(=O)Cn3cccc3)[C@H]2SC1` has an MIC of over 100 µg/mL.

These compounds were tested on Streptococcus pneumoniae (assay: Antibacterial activity against Streptococcus pneumoniae after 17 hrs by serial two fold dilution method).
Format: functional
Method in brief: as §1
`CC(=O)OCC1=C(C(=O)O)N2C(=O)[C@@H](NC(=O)Cc3cccs3)[C@H]2SC1` [CEPHALOTHIN] was tested, and the MIC was 0.1 µg/mL (≈ 0.252 µM). `CC(=O)OCC1=C(C(=O)O)N2C(=O)[C@@H](NC(=O)Cn3cccc3)[C@H]2SC1` was tested, and the MIC was 0.4 µg/mL (≈ 1.05 µM).

Each compound was assayed on Streptococcus pyogenes (assay: Antibacterial activity against Streptococcus pyogenes after 17 hrs by serial two fold dilution method).
Format: functional
Method in brief: as §1
With `Cn1nnnc1SCC1=C(C(=O)O)N2C(=O)[C@@H](NC(=O)Cn3cccc3C=O)[C@H]2SC1` the MIC was 0.2 µg/mL (≈ 0.431 µM). With `CC(=O)OCC1=C(C(=O)O)N2C(=O)[C@@H](NC(=O)Cc3cccs3)[C@H]2SC1` [CEPHALOTHIN] the MIC was 0.1 µg/mL (≈ 0.252 µM). Compound `CC(=O)OCC1=C(C(=O)O)N2C(=O)[C@@H](NC(=O)Cn3cccc3)[C@H]2SC1` has an MIC of 0.4 µg/mL (≈ 1.05 µM).

These compounds were tested on Klebsiella aerogenes (assay: Antibacterial activity against Enterobacter aerogenes after 17 hrs by serial two fold dilution method).
Format: functional
`Cn1nnnc1SCC1=C(C(=O)O)N2C(=O)[C@@H](NC(=O)Cn3cccc3C=O)[C@H]2SC1` was tested, and the MIC was 100 µg/mL (≈ 216 µM). For `CC(=O)OCC1=C(C(=O)O)N2C(=O)[C@@H](NC(=O)Cc3cccs3)[C@H]2SC1` [CEPHALOTHIN], the MIC was over 50 µg/mL. Work on `CC(=O)OCC1=C(C(=O)O)N2C(=O)[C@@H](NC(=O)Cn3cccc3)[C@H]2SC1` yielded an MIC of over 100 µg/mL.

Each compound was assayed on Enterobacter cloacae (assay: Antibacterial activity against Enterobacter cloacae after 17 hrs by serial two fold dilution method).
Format: functional
With `Cn1nnnc1SCC1=C(C(=O)O)N2C(=O)[C@@H](NC(=O)Cn3cccc3C=O)[C@H]2SC1` the MIC was over 100 µg/mL. `CC(=O)OCC1=C(C(=O)O)N2C(=O)[C@@H](NC(=O)Cc3cccs3)[C@H]2SC1` [CEPHALOTHIN] showed an MIC of over 100 µg/mL. `CC(=O)OCC1=C(C(=O)O)N2C(=O)[C@@H](NC(=O)Cn3cccc3)[C@H]2SC1` was tested, and the MIC was over 100 µg/mL.

These compounds were tested on Escherichia coli (assay: Antibacterial activity against Escherichia coli after 17 hrs by serial two fold dilution method).
Format: functional
Method in brief: as §1
With `Cn1nnnc1SCC1=C(C(=O)O)N2C(=O)[C@@H](NC(=O)Cn3cccc3C=O)[C@H]2SC1` the MIC was 12.5 µg/mL (≈ 27 µM). With `CC(=O)OCC1=C(C(=O)O)N2C(=O)[C@@H](NC(=O)Cc3cccs3)[C@H]2SC1` [CEPHALOTHIN] the MIC was 6.2 µg/mL (≈ 15.6 µM). `CC(=O)OCC1=C(C(=O)O)N2C(=O)[C@@H](NC(=O)Cn3cccc3)[C@H]2SC1` was tested, and the MIC was 6.2 µg/mL (≈ 16.3 µM).

These compounds were tested on Klebsiella pneumoniae (assay: Antibacterial activity against Klebsiella pneumoniae after 17 hrs by serial two fold dilution method).
Format: functional
Method in brief: as §1
`Cn1nnnc1SCC1=C(C(=O)O)N2C(=O)[C@@H](NC(=O)Cn3cccc3C=O)[C@H]2SC1` was tested, and the MIC was 12.5 µg/mL (≈ 27 µM). In the case of `CC(=O)OCC1=C(C(=O)O)N2C(=O)[C@@H](NC(=O)Cc3cccs3)[C@H]2SC1` [CEPHALOTHIN], the MIC is reported as 3.1 µg/mL (≈ 7.82 µM). For `CC(=O)OCC1=C(C(=O)O)N2C(=O)[C@@H](NC(=O)Cn3cccc3)[C@H]2SC1`, the MIC was 6.2 µg/mL (≈ 16.3 µM).

Each compound was assayed on Proteus mirabilis (assay: Antibacterial activity against Proteus mirabilis after 17 hrs by serial two fold dilution method).
Format: functional
Method in brief: as §1
With `Cn1nnnc1SCC1=C(C(=O)O)N2C(=O)[C@@H](NC(=O)Cn3cccc3C=O)[C@H]2SC1` the MIC was 50 µg/mL (≈ 108 µM). With `CC(=O)OCC1=C(C(=O)O)N2C(=O)[C@@H](NC(=O)Cc3cccs3)[C@H]2SC1` [CEPHALOTHIN] the MIC was 6.2 µg/mL (≈ 15.6 µM). Work on `CC(=O)OCC1=C(C(=O)O)N2C(=O)[C@@H](NC(=O)Cn3cccc3)[C@H]2SC1` yielded an MIC of 12.5 µg/mL (≈ 32.9 µM).

What follows are compounds tested on Proteus vulgaris (assay: Antibacterial activity against Proteus vulgaris after 17 hrs by serial two fold dilution method).
Format: functional
Method in brief: as §1
`Cn1nnnc1SCC1=C(C(=O)O)N2C(=O)[C@@H](NC(=O)Cn3cccc3C=O)[C@H]2SC1` showed an MIC of over 100 µg/mL. In the case of `CC(=O)OCC1=C(C(=O)O)N2C(=O)[C@@H](NC(=O)Cc3cccs3)[C@H]2SC1` [CEPHALOTHIN], the MIC is reported as over 100 µg/mL. Work on `CC(=O)OCC1=C(C(=O)O)N2C(=O)[C@@H](NC(=O)Cn3cccc3)[C@H]2SC1` yielded an MIC of over 100 µg/mL.

The compounds below were run on Providencia stuartii (assay: Antibacterial activity against Providencia stuartii after 17 hrs by serial two fold dilution method).
Format: functional
Method in brief: as §1
With `Cn1nnnc1SCC1=C(C(=O)O)N2C(=O)[C@@H](NC(=O)Cn3cccc3C=O)[C@H]2SC1` the MIC was 50 µg/mL (≈ 108 µM). For `CC(=O)OCC1=C(C(=O)O)N2C(=O)[C@@H](NC(=O)Cc3cccs3)[C@H]2SC1` [CEPHALOTHIN], the MIC was 100 µg/mL (≈ 252 µM). Compound `CC(=O)OCC1=C(C(=O)O)N2C(=O)[C@@H](NC(=O)Cn3cccc3)[C@H]2SC1` has an MIC of 50 µg/mL (≈ 132 µM).

The compounds below were run on Pseudomonas aeruginosa (assay: Antibacterial activity against Pseudomonas aeruginosa after 17 hrs by serial two fold dilution method).
Format: functional
Method in brief: as §1
In the case of `Cn1nnnc1SCC1=C(C(=O)O)N2C(=O)[C@@H](NC(=O)Cn3cccc3C=O)[C@H]2SC1`, the MIC is reported as over 100 µg/mL. `CC(=O)OCC1=C(C(=O)O)N2C(=O)[C@@H](NC(=O)Cc3cccs3)[C@H]2SC1` [CEPHALOTHIN] showed an MIC of over 100 µg/mL. `CC(=O)OCC1=C(C(=O)O)N2C(=O)[C@@H](NC(=O)Cn3cccc3)[C@H]2SC1` gave an MIC of over 100 µg/mL.

The compounds below were run on Salmonella (assay: Antibacterial activity against Salmonella schottmuelleri after 17 hrs by serial two fold dilution method).
Format: functional
Method in brief: as §1
Work on `Cn1nnnc1SCC1=C(C(=O)O)N2C(=O)[C@@H](NC(=O)Cn3cccc3C=O)[C@H]2SC1` yielded an MIC of 6.2 µg/mL (≈ 13.4 µM). In the case of `CC(=O)OCC1=C(C(=O)O)N2C(=O)[C@@H](NC(=O)Cc3cccs3)[C@H]2SC1` [CEPHALOTHIN], the MIC is reported as 0.8 µg/mL (≈ 2.02 µM). Work on `CC(=O)OCC1=C(C(=O)O)N2C(=O)[C@@H](NC(=O)Cn3cccc3)[C@H]2SC1` yielded an MIC of 3.1 µg/mL (≈ 8.17 µM).
